One molecule from ChEMBL document CHEMBL4699638, “A Multipronged Approach Establishes Covalent Modification of β-Tubulin as the Mode of Action of Benzamide Anti-cancer Toxins” (J Med Chem, 2020) can be followed below.

One experiment concerns 518T2. In words: Binding affinity to beta-tubulin in mouse 518T2 cells at 0.1 to 50 uM measured after 1.5 hrs using Alexa Fluor 532 dye by copper-mediated click reaction based SDS PAGE analysis. It counts as cell-based. To be noted: dose microM 0.1-50, time 1.5 hrs. The method in brief: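 Competition assay in 518T2 cells (1 million per well, DMEM with 5% FBS). Test analogs in DMSO were dispensed first at 100 nM to 50 μM and the cells plated onto them. The next day, alkyne probe (5 μM) was added for 1.5 h at 37 °C. Lysis was in 1% SDS HEPES buffer, followed by a click reaction with fluorescent azide, SDS-PAGE, and EC50 from displacement of the p50 band.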

The next experiment has as its system NCI-H2107. Put plainly: Anticancer activity against human NCI-H2107 cells assessed as reduction in cell viability measured after 72 hrs by celltiter-glo assay. Type of experiment: functional, cell-based.
The nature of experiment [1]: Anticancer activity against mouse 518T2 cells assessed as reduction in cell viability measured after 72 hrs by celltiter-glo assay. Type of experiment: functional, cell-based. The note with it: 518T2, 72 h. The method in brief: (§1)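 Cells seeded in duplicate at 10,000 per well in DMEM with 5% FBS and incubated overnight. Compounds were then added as a 10-point dose response. After 72 h, viability was read by CellTiter-Glo luminescence, with the reagent diluted 1:1 in PBS/1% Triton-X. Values were normalized to DMSO-treated cells and IC50 was derived from curve fitting.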
In general terms: In ATP-based viability assays light output follows the ATP content of the culture.

A short description of experiment [2]: Anticancer activity against mouse 319N1 cells assessed as reduction in cell viability measured after 72 hrs by celltiter-glo assay. It counts as functional, cell-based. To be noted: 319N1, 72 h. Summed up:
as §1

A further experiment concerns NCI-H128. In words: Anticancer activity against human NCI-H128 cells assessed as reduction in cell viability measured after 72 hrs by celltiter-glo assay. Type of experiment: functional, cell-based.
Experiment [3] is described as follows: Anticancer activity against mouse 984NA cells assessed as reduction in cell viability measured after 72 hrs by celltiter-glo assay. It counts as functional, cell-based. The method in brief:
as §1

The test system of the next experiment is NCI-H889. In words: Anticancer activity against human NCI-H889 cells assessed as reduction in cell viability measured after 72 hrs by celltiter-glo assay. Type of experiment: functional, cell-based.

Activity calls are given as the source filed them. No cut-off for these calls is given here.

Turning to `O=C(c1ccc(Cl)c([N+](=O)[O-])c1)N1CCN(c2ccccc2)CC1`, the “beta-tubulin binding (probe competition, active/inactive)” value in the experiment with 518T2 is “Active”. Moreover, the outcome with NCI-H2107, with NCI-H128 and with NCI-H889 was Active. In addition, the IC50 in experiment [1], in experiment [2] and in experiment [3] was 3.21 µM in each case.

For orientation: IC50 means the midpoint of a concentration-inhibition curve.
